Laboratory results published in ChEMBL document CHEMBL1121883, “1-(Naphthylalkyl)-1H-imidazole derivatives, a new class of anticonvulsant agents” (J Med Chem, 1981).
Where “and” joins values, the source holds several entries; their conditions need not be identical. Equal values may be shown once.

Key:
Mus musculus [1] = assay: Compound was evaluated for anticonvulsant activity by maximal electroshock assay(MES) in mice after ip administration; 13-19; assay type: functional
Method in brief: (§1)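 Male Hilltop ICR-derived mice (19-30 g), groups of 8-10, dosed ip with compound or aqueous vehicle. After 15 min pretreatment, a transcorneal 60-Hz, 50 mA shock was given for 0.2 s. Just before the shock, each mouse was tested on a horizontal wire (10 s). Quantal data were analysed by Litchfield-Wilcoxon to give ED50 with 95% confidence limits.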

Mus musculus [2] = assay: Dose of compound causing a neurological deficit in 50% of mice after ip administration; 25-30; assay type: functional
Method in brief: (§2)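 Traction test in male Hilltop ICR-derived mice (19-30 g, groups of 8-10) just before electroshock, 15 min after ip or 30 min after oral dosing. Mice placed on a 16-gauge, 65-cm copper wire 40 cm above the table; deficit scored as failure to stay on for 10 s. ND50 with 95% limits by Litchfield-Wilcoxon.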

Mus musculus [3] = assay: Protective index is defined as ND50 (i.p.) divided by MES ED50(i.p.); assay type: functional
Method in brief: (§3)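 Ratio of ND50 from the wire traction test to MES ED50, both measured by the same route (ip or oral) in the same animals. Quantal dose-response data for each were evaluated by Litchfield-Wilcoxon.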

Mus musculus [4] = assay: Dose causing a neurological deficit in 50% of mice after ip administration.; assay type: functional; method in brief: as §2
Mus musculus [5] = assay: compound was evaluated for anticonvulsant activity by maximal electroshock assay(MES) in mice after ip administration.; assay type: functional
Method in brief: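 Male Hilltop ICR-derived mice, 19-30 g, groups of 8-10, given compound or aqueous vehicle […] before transcorneal electroshock (50 mA, 60 Hz, 0.2 s). Shock delivered after the traction test. ED50 with 95% confidence limits estimated from quantal data by Litchfield-Wilcoxon.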

Mus musculus [6] = assay: Compound was evaluated for anticonvulsant activity by maximal electroshock assay(MES) in mice after ip administration; 8-16; assay type: functional; method in brief: as §1
Mus musculus [7] = assay: Dose of compound causing a neurological deficit in 50% of mice after ip administration; 19-38; assay type: functional; method in brief: as §2
Mus musculus [8] = assay: Compound was evaluated for anticonvulsant activity by maximal electroshock assay(MES) in mice after po administration; 34-89; assay type: functional
Method in brief: (§4)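 Male Hilltop ICR-derived mice (19-30 g), groups of 8-10, given compound or aqueous vehicle orally. The transcorneal 60-Hz shock (50 mA, 0.2 s) followed a 30 min pretreatment and a wire-hang neurological check (10 s). ED50 and 95% confidence limits were obtained from quantal data by the Litchfield-Wilcoxon method.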

Mus musculus [9] = assay: Dose of compound causing a neurological deficit in 50% of mice after ip administration; 20-35; assay type: functional; method in brief: as §2
Mus musculus [10] = assay: Dose causing a neurological deficit in 50% of mice following p.o. administration.; assay type: functional; method in brief: as §2
Mus musculus [11] = assay: Protective index defined as ND50 (p.o.) divided by MES ED50(op); assay type: functional; method in brief: as §3
Mus musculus [12] = assay: Compound was evaluated for anticonvulsant activity by maximal electroshock assay(MES) in mice after po administration; 55-103; assay type: functional; method in brief: as §4
Mus musculus [13] = assay: Compound was evaluated for anticonvulsant activity by maximal electroshock assay(MES) in mice after ip administration; 20-28; assay type: functional; method in brief: as §1
[14] = Lethal dose was measured in mice after ip administration.; assay type: toxicity, organism-based; conditions: mouse, in vivo
Method in brief: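 Male Simonsen ICR-derived mice (16-24 g), groups of three, given compound ip in increasing doses within a behavioral screen. Deaths counted on day 5, and LD50 estimated from 5-day survival. Quantal data analysed by the Litchfield-Wilcoxon method.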

Mus musculus [15] = assay: Compound was evaluated for anticonvulsant activity by maximal electroshock assay(MES) in mice after po administration; 29-53; assay type: functional; method in brief: as §4
Mus musculus [16] = assay: Compound was evaluated for anticonvulsant activity by maximal electroshock assay(MES) in mice after ip administration; 12-15; assay type: functional; method in brief: as §1
Mus musculus [17] = assay: Dose of compound causing a neurological deficit in 50% of mice after ip administration; 61-69; assay type: functional; method in brief: as §2
Rattus norvegicus [18] = assay: Compound was evaluated for anticonvulsant activity by maximal electroshock assay(MES) in rat after ip administration; 1.2-6.2; assay type: functional
Rattus norvegicus [19] = assay: Dose of compound causing a neurological deficit in 50% of rat after ip administration; 35-83; assay type: functional
Method in brief: (§5)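 Rats (Simonsen Sprague-Dawley-derived, 80-110 g, groups of 8-10) placed on a suspended 16-gauge, 65-cm copper wire just before electroshock. Deficit scored as inability to remain for 8 s. Pretreatment was 15 min ip or 30 min oral. Quantal data analysed by Litchfield-Wilcoxon to give ND50 with 95% limits.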

Mus musculus [20] = assay: Compound was evaluated for anticonvulsant activity by maximal electroshock assay(MES) in mice after po administration; 55-105; assay type: functional; method in brief: as §4
Mus musculus [21] = assay: Dose of compound causing a neurological deficit in 50% of mice after ip administration; 53-96; assay type: functional; method in brief: as §2
Mus musculus [22] = assay: Compound was evaluated for anticonvulsant activity by maximal electroshock assay(MES) in mice after ip administration; 18-25; assay type: functional; method in brief: as §1
Rattus norvegicus [23] = assay: Compound was evaluated for anticonvulsant activity by maximal electroshock assay(MES) in rat after po administration; 31-105; assay type: functional
Method in brief: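 Male Simonsen Sprague-Dawley-derived rats, 80-110 g, groups of 8-10, dosed with compound or aqueous vehicle; pretreatment 15 min after ip or 30 min after oral dosing. Transcorneal electroshock, 150 mA, 60 Hz, 0.2 s, given after the wire test. ED50 with 95% confidence limits from quantal data by Litchfield-Wilcoxon.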

Rattus norvegicus [24] = assay: Dose of compound causing a neurological deficit in 50% of rat after po administration.; assay type: functional; method in brief: as §5

Compound: CCCCOC(Cn1ccnc1)c1cccc2ccccc12 (stereo not given)
- ED50 (Mus musculus [1]): 16 mg/kg
- ND50 (Mus musculus [2]): 27 mg/kg
- PI (Mus musculus [3]): 1.7

Compound: COC(Cn1ccnc1)(OC)c1ccc2ccccc2c1
- ND50 (Mus musculus [4]): >40 mg/kg
- ED50 (Mus musculus [5]): > 40 mg/kg

Compound: CCOC(Cn1ccnc1)c1ccc2ccccc2c1 (stereo not given)
- ED50 (Mus musculus [6]): 11 mg/kg
- ND50 (Mus musculus [7]): 27 mg/kg
- PI (Mus musculus [3]): 2.5

Compound: CC1CCOC(Cn2ccnc2)(c2ccc3ccccc3c2)O1 (stereo not given)
- ED50 (Mus musculus [8]): 56 mg/kg
- ND50 (Mus musculus [9]): 26 mg/kg
- ND50 (Mus musculus [10]): >100 mg/kg
- PI (Mus musculus [11]): >1.8
- PI (Mus musculus [3]): 1.4

Compound: Cc1ccc2cc(C(=O)Cn3ccnc3)ccc2c1.Cl
- ED50 (Mus musculus [12]): 76 mg/kg
- ND50 (Mus musculus [4]): >100 mg/kg
- ND50 (Mus musculus [10]): >150 mg/kg
- ED50 (Mus musculus [13]): 24 mg/kg
- LD50 [14]: > 100 mg/kg
- PI (Mus musculus [11]): >2
- PI (Mus musculus [3]): >4.3

Compound: Br.CCc1ccc2cccc(C(=O)Cn3ccnc3)c2c1
- ED50 (Mus musculus [15]): 40 mg/kg
- ED50 (Mus musculus [16]): 13 mg/kg
- ND50 (Mus musculus [17]): 65 mg/kg
- ND50 (Mus musculus [10]): >100 mg/kg
- ED50 (Rattus norvegicus [18]): 3.1 mg/kg
- ND50 (Rattus norvegicus [19]): 53 mg/kg
- PI (Mus musculus [11]): >2.5

Compound: Cc1ccc2cccc(C(=O)Cn3ccnc3)c2c1.Cl
- ED50 (Mus musculus [20]): 74 mg/kg
- ND50 (Mus musculus [21]): 73 mg/kg
- ND50 (Mus musculus [10]): >300 mg/kg
- ED50 (Mus musculus [22]): 22 mg/kg
- ED50 (Rattus norvegicus [23]): 52 mg/kg
- ND50 (Rattus norvegicus [24]): >100 mg/kg
- PI (Mus musculus [11]): >4.1 and >1.9
- PI (Mus musculus [3]): 3.3
